Measurements: ChEMBL document CHEMBL1154852, “Design, synthesis and pharmacological screening of potential anticonvulsant agents using hybrid approach” (Eur J Med Chem, 2010)

How the values were obtained:
[1] = system: Mus musculus; assay: Toxicity in ip dosed Swiss albino mouse assessed as decrease in locomotor activity after 30 mins by actophotometer; format: organism-based; conditions: in vivo, 0.5 h
How it was run: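 Actophotometer test in six mice per group, dosed 10 or 30 mg/kg i.p.; vehicle control 0.2% Tween 80 (0.3 ml/kg); diazepam 5 mg/kg as standard. Scored 30 min after dosing: beam interruptions counted over 10 min after 1 min acclimatization, before versus after treatment. Mean ± SEM.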

[2] = system: Mus musculus; assay: Anticonvulsant activity in Swiss albino mouse assessed as reduction of supramaximal electroshock-induced hind limb tonic extension response at 30 mg/kg, ip administered 30 mins before SME challenge measured after 1 hr; format: functional, Hindlimb; conditions: route intraperitoneal
How it was run: (§1)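 Swiss albino mice of either sex, 30–35 g, n=6 per group, dosed 10 or 30 mg/kg i.p.; diazepam 5 mg/kg as standard. After 1 h, electroshock 42 mA for 0.2 s via ear electrodes. Readout: duration of hind limb extension phase (sec). Mean ± SEM; one-way ANOVA with Student–Newman–Keuls test.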

[3] = system: Mus musculus; assay: Toxicity in ip dosed Swiss albino mouse assessed as assessed as decrease in fall of time after 30 mins by rotarod test; format: organism-based; conditions: in vivo, 0.5 h
[4] = system: Mus musculus; assay: Anticonvulsant activity in Swiss albino mouse assessed as inhibition of isoniazide hydrazone-induced seizure at 30 mg/kg, ip administered 30 mins before isoniazide hydrazone challenge measured after 1 hr; format: functional; conditions: route intraperitoneal
How it was run: (§2)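 Swiss albino mice, 30–35 g, given test drug 10 or 30 mg/kg i.p.; INH 250 mg/kg i.p. injected 30 min later. Animals showing excitement, myoclonic jerks, clonic and maximal seizures grouped, n=6. Readout: reduction of seizure duration (sec). Reference standard diazepam. Mean ± SEM; one-way ANOVA with Student–Newman–Keuls test.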

[5] = system: Mus musculus; assay: Anticonvulsant activity in Swiss albino mouse assessed as reduction of supramaximal electroshock-induced hind limb tonic extension response at 10 mg/kg, ip administered 30 mins before SME challenge measured after 1 hr; format: functional, Hindlimb; conditions: route intraperitoneal; how it was run: as §1
[6] = system: Mus musculus; assay: Anticonvulsant activity in Swiss albino mouse assessed as inhibition of isoniazide hydrazone-induced seizure at 10 mg/kg, ip administered 30 mins before isoniazide hydrazone challenge measured after 1 hr; format: functional; conditions: route intraperitoneal; how it was run: as §2

| SMILES | Activity [1] | Activity [2] | Activity [3] | Activity [4] | Activity [5] | Activity [6] |
| --- | --- | --- | --- | --- | --- | --- |
| Cc1csc(NC(=O)c2ccccc2)c1C(=O)NN1C2=Nc3ccccc3NC(c3ccccc3Cl)C2SC1/C=C/c1ccccc1 (stereo not drawn) | Non-toxic | 13.632 s | Non-toxic | 83.33 s | 14.54 s | 81.833 s |
| Cc1csc(NC(=O)c2ccccc2)c1C(=O)NN1C2=Nc3ccccc3NC(c3ccccc3O)C2SC1/C=C/c1ccccc1 (stereo not drawn) | Non-toxic | 14.263 s | Non-toxic | 87.667 s | 13.228 s | 85.5 s |
| Cc1csc(NC(=O)c2ccccc2)c1C(=O)NN1C2=Nc3ccccc3NC(c3ccc(N(C)C)cc3)C2SC1/C=C/c1ccccc1 (stereo not drawn) | Non-toxic | 13 s | Non-toxic | 95.33 s | 13.355 s | 92.33 s |
| CN1C(=O)CN=C(c2ccccc2)c2cc(Cl)ccc21 [DIAZEPAM] | Non-toxic | – | Non-toxic | – | – | – |
| Cc1csc(NC(=O)c2ccccc2)c1C(=O)NN1C2=Nc3ccccc3NC(c3cccc([N+](=O)[O-])c3)C2SC1/C=C/c1ccccc1 (stereo not drawn) | Non-toxic | 14.907 s | Non-toxic | 78.833 s | 15.328 s | 71.33 s |
| Cc1csc(NC(=O)c2ccccc2)c1C(=O)NN1C2=Nc3ccccc3NC(c3ccc(F)cc3)C2SC1/C=C/c1ccccc1 (stereo not drawn) | Non-toxic | 15.408 s | Non-toxic | 74 s | 16.442 s | 69.833 s |
| COc1ccc(C2Nc3ccccc3N=C3C2SC(/C=C/c2ccccc2)N3NC(=O)c2c(C)csc2NC(=O)c2ccccc2)cc1 (stereo not drawn) | Non-toxic | 14.907 s | Non-toxic | 108.5 s | 15.328 s | 101.83 s |
